Measurements from PubChem BioAssay AID588627 (Johns Hopkins Ion Channel Center, 2011).
Hit rate of the full screen: of about 310,000 compounds, about 1,400 (0.45%) were called active.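 The calls were made as follows: active = calcium response B-score plate-corrected fluorescence ratio at least 3 library SD, with starting fluorescence B-score inside 5 SD; inactive = the rest.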 What follows is part of a selection rich in actives, with near analogues and random picks from the rest.

biological target: Mas-related G-protein coupled receptor member X1 (Homo sapiens) (UniProt Q96LB2); assay: MrgX1 activation via calcium signaling – HEK293 cells, Fluo-4 calcium flux, primary screen (AID 588627); settings: Fluo-4 calcium fluorescence, agonist mode, at 10 µM; active compounds read high;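 as to B-score: B-score of the peak-minus-trough calcium fluorescence change over baseline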
Sequence (Q96LB2 whole entry, looked up): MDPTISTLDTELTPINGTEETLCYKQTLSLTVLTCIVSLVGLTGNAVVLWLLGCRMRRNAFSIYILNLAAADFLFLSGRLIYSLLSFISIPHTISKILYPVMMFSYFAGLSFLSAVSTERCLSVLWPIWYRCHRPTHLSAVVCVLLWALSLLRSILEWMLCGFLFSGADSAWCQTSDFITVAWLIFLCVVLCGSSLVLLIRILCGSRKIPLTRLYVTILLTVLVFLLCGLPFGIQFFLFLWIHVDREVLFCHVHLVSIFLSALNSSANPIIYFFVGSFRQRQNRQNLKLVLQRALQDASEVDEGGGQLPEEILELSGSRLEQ
How it was run: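 System – MrgX1-expressing HEK293 cells · Incubation – cells plated overnight, dye loaded 0.5 h 37 °C, 0.5 h room temperature · Technique – kinetic Fluo-4 NW fluorescence of intracellular calcium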

SMILES | B-score
CCCCC(=O)N/N=C/c1c(O)n(-c2ccccc2)c(=O)[nH]c1=O | inactive
Cc1cc(/C=C2/C(=O)NC(=O)N(Cc3ccco3)C2=O)c(C)n1-c1ccc(C(=O)O)cc1 | inactive
CCCCC(=O)N/N=C/c1c(O)n(CCC2=CCCCC2)c(=O)[nH]c1=O | inactive
Cc1ccc2c(c1)=C/C(=C\c1c(O)[nH]c(=O)[nH]c1=O)C(=O)N=2 | inactive
CC1=C(C(=O)Nc2ccccc2)S(=O)(=O)CCO1 | inactive
O=C1NC(=O)N(Cc2ccco2)C(=O)/C1=C\c1cccn1CCOc1ccccc1 | inactive
CCCCC(=O)N/N=C/c1c(O)n(CC)c(=S)n(CC)c1=O | 66 (active)
CCN(N=Nc1nonc1OC)c1nonc1OC | inactive
COc1ccc2c(c1)[C@]13CCCCC1C(C2)N(C)CC3 (stereo not given in full) | inactive
O=C1NC(=O)N(Cc2ccco2)C(=O)/C1=C\c1ccc(-c2ccc(F)cc2)o1 | 28.4 (active)
